ChEMBL document CHEMBL3580554, “Design, synthesis, and anticonvulsant activity of new hybrid compounds derived from 2-(2,5-dioxopyrrolidin-1-yl)propanamides and 2-(2,5-dioxopyrrolidin-1-yl)butanamides” (J Med Chem, 2015)

Legend:
[1] = organism: Mus musculus; test: Protective index, ratio of neurotoxic TD50 in Swiss mouse by Chimney test to anticonvulsant ED50 in Swiss mouse measured at 0.5 hrs of time to peak effect by 6 Hz test by 6 Hz psychomotor seizure test; format: functional
Summary of the method: (§1)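 Protective index was calculated as TD50 (chimney test, mouse, i.p.) divided by ED50 from the matching MES, sc PTZ or 6 Hz test, both taken at the time of peak effect.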

[2] = organism: Rattus norvegicus; test: Inhibition of [125I]omega-conotoxin GVIA binding to N-type calcium channel in rat cerebral cortex synaptosomes at 100 uM incubated for 30 mins by scintillation counting based radioligand displacement assay; format: subcellular
[3] = organism: Mus musculus; test: Protective index, ratio of neurotoxic TD50 in Swiss mouse by Chimney test to anticonvulsant ED50 in Swiss mouse measured at 1 hr of time to peak effect by maximal electroshock test; summary of the method: as §1
[4] = test system: Mus musculus; test: Anticonvulsant activity in Swiss mouse assessed as protection against seizures at 300 mg/kg, ip dosed 0.5 hrs before initiation of maximal electroconvulsions by maximal electroshock test; format: functional
Summary of the method: (§2)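 Mice were dosed i.p. at a fixed 300 or 100 mg/kg (6 Hz: 100 mg/kg only). Protection was then scored against MES, sc PTZ or 6 Hz seizures at pretreatment times of 0.25, 0.5, 1 and 2 h. Groups were four mice, scored as number protected / number tested. This also gives the time course and time of peak effect.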

[5] = test system: Liver microsome; test: Drug metabolism in human liver microsomes assessed as metabolite M1 formation at 50 uM in presence of NADPH regeneration system pre-incubated at 37 degC for 5 min and measured 2 hrs after post NADPH system addition by UPLC and LC-MS/MS method; format: ADME
Summary of the method: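 The compound was incubated 2 h with human liver microsomes. Metabolites were detected by full-scan chromatogram and identified by LC/MS from their [M+H]+ molecular masses.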

[6] = organism: Rattus norvegicus; test: Inhibition of [3H]BTX binding to sodium channel site 2 in rat cerebral cortex synaptosomes at 100 uM incubated for 60 mins by scintillation counting based radioligand displacement assay; format: subcellular
Summary of the method: (§3)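 Synaptoneurosomal preparations from rat cerebral cortex were used. The read-out was inhibition of specific [3H]BTX binding to the voltage-sensitive sodium channel (site 2), expressed as % inhibition of control specific binding. Compounds were tested at 1, 10, 100 and 500 μM. Inhibition above 50% was taken as significant.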

[7] = organism: Rattus norvegicus; test: Inhibition of [3H]BTX binding to sodium channel site 2 in rat cerebral cortex synaptosomes at 10 uM incubated for 60 mins by scintillation counting based radioligand displacement assay; format: subcellular; summary of the method: as §3
[8] = test system: Mus musculus; test: Anticonvulsant activity in Swiss mouse assessed as protection against seizures at 100 mg/kg, ip dosed 0.25 hrs before pentylenetetrazole challenge by subcutaneous pentylenetetrazole seizure test; format: functional; summary of the method: as §2
[9] = test system: Mus musculus; test: Anticonvulsant activity in Swiss mouse model of 6 Hz psychomotor seizure mode assessed as protection against seizures at 100 mg/kg, ip dosed 0.5 hrs before 6 Hz electrical stimulation by 6 Hz test; format: functional; summary of the method: as §2
[10] = test system: Mus musculus; test: Anticonvulsant activity in Swiss mouse assessed as protection against seizures at 300 mg/kg, ip dosed 2 hrs before pentylenetetrazole challenge by subcutaneous pentylenetetrazole seizure test; format: functional; summary of the method: as §2
[11] = Toxicity in ip dosed Swiss mouse assessed as induction of motor performance impairment measured within 60 seconds measured at 1 hr of time to peak effect by Chimney test; format: organism-based; details: in vivo
Summary of the method: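 Neurotoxicity (TD50) estimated in mice i.p. by chimney test for motor coordination impairment; protective index calculated as TD50/ED50 for each seizure model.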

[12] = Toxicity in ip dosed Swiss mouse assessed as induction of motor performance impairment measured within 60 seconds measured at 0.5 hrs of time to peak effect by Chimney test; format: organism-based; details: in vivo
Summary of the method: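 Neurotoxicity was measured i.p. in mice by the chimney test for motor impairment. It was given as the median neurotoxic dose (TD50, mg/kg) at the time of peak effect.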

[13] = organism: Rattus norvegicus; test: Inhibition of [3H]BTX binding to sodium channel site 2 in rat cerebral cortex synaptosomes at 500 uM incubated for 60 mins by scintillation counting based radioligand displacement assay; format: subcellular; summary of the method: as §3
[14] = test system: Mus musculus; test: Anticonvulsant activity in Swiss mouse assessed as protection against seizures at 300 mg/kg, ip dosed 2 hrs before initiation of maximal electroconvulsions by maximal electroshock test; format: functional; summary of the method: as §2
[15] = test system: Mus musculus; test: Anticonvulsant activity in Swiss mouse assessed as protection against seizures at 300 mg/kg, ip dosed 1 hr before initiation of maximal electroconvulsions by maximal electroshock test; format: functional; summary of the method: as §2
[16] = test system: Mus musculus; test: Anticonvulsant activity in Swiss mouse assessed as protection against seizures at 100 mg/kg, ip dosed 0.5 hrs before initiation of maximal electroconvulsions by maximal electroshock test; format: functional; summary of the method: as §2
[17] = test system: Mus musculus; test: Anticonvulsant activity in Swiss mouse model of 6 Hz psychomotor seizure mode assessed as protection against seizures at 100 mg/kg, ip dosed 2 hrs before 6 Hz electrical stimulation by 6 Hz test; format: functional; summary of the method: as §2
[18] = test system: Mus musculus; test: Anticonvulsant activity in Swiss mouse model of 6 Hz psychomotor seizure mode assessed as protection against seizures at 100 mg/kg, ip dosed 0.25 hrs before 6 Hz electrical stimulation by 6 Hz test; format: functional; summary of the method: as §2

CC(C(=O)N1CCN(c2cccc(C(F)(F)F)c2)CC1)N1C(=O)CCC1=O (racemic)
Ratio TD50/ED50 [1]: >71.43 | inhibition [2]: 13.9% | Ratio TD50/ED50 [3]: 9.68 | Activity [4]: 100% | Drug metabolism [5]: metabolite_detected | inhibition [6]: 37.4% | inhibition [7]: 12.2% | Activity [8]: 50% | Activity [9]: 100% | Activity [10]: 100% | TD50 at 1 h [11]: 824 mg/kg | TD50 at 0.5 h [12]: > 1500 mg/kg | inhibition [13]: 62.3% | Activity [14]: 100% | Activity [15]: 100% | Activity [16]: 75% | Activity [17]: 100% | Activity [18]: 75%
